Measured values as given in ChEMBL document CHEMBL1240360, “TMC278, a next-generation nonnucleoside reverse transcriptase inhibitor (NNRTI), active against wild-type and NNRTI-resistant HIV-1” (Antimicrob Agents Chemother, 2010).

What was measured:
MT4 = experiment: Cytotoxicity against human MT4 cells by cell based assay
In short: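 Cytotoxicity in MT4 cells from cell-based assays gave a 50% cytotoxic concentration, reported as a median with first- to third-quartile values over the stated number of experiments.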

[1] = tested on: Human immunodeficiency virus 2; experiment: Antiviral activity against Human immunodeficiency virus 2 ROD infected in human MT4 cells assessed as reduction in virus induced cytopathicity; format: functional, organism-based; details: Human immunodeficiency virus 2, ISOLATE ROD
In short: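 MT4 cells (1.5 × 10^5/ml) infected with HIV (MOI 0.01) were added to serial compound dilutions and incubated 5 days at 37°C in 5% CO2. Protection from virus-induced cell death was read by MTT tetrazolium colorimetry, giving an EC50 in micromolar.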

- EC50 [1]: 24.8 µM
Structure (SMILES): O=C1Nc2ccc(Cl)cc2[C@@](C#CC2CC2)(C(F)(F)F)O1 [EFAVIRENZ]
- Activity (MT4): 40.02 µM
